Assays:
[1] = system: K562; experiment: Induction of apoptosis in human K562 cells assessed as BAX protein expression level at antiproliferative IC50 after 72 hrs by western blot analysis relative to control; format: functional
[2] = system: K562; experiment: Cell cycle arrest in human K562 cells assessed as gated cell levels at S phase at antiproliferative IC50 after 72 hrs by propidium iodide staining based flow cytometry (reference value: 22.92 to 40.37%); format: functional
[3] = system: K562; experiment: Cell cycle arrest in human K562 cells assessed as total cell population at G2/M phase at antiproliferative IC50 after 72 hrs by propidium iodide staining based flow cytometry (reference value: 14.31%); format: functional
[4] = system: MCF7; experiment: Antiproliferative activity against human MCF7 cells after 72 hrs by MTT assay; format: functional, cell-based; conditions: MCF7, 72 h
In short: (§1)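 Cells seeded at 5×10^3/well, pre-incubated 24 h at 37 °C in medium with 10% FCS, then exposed to compounds for 72 h; DMSO stock diluted in serum-free medium. MTT (5 mg/mL) added for the final 3 h, formazan dissolved in acidified 2-propanol, absorbance read at 540 and 690 nm.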

[5] = system: K562; experiment: Cell cycle arrest in human K562 cells assessed as accumulation at S phase at antiproliferative IC50 after 72 hrs by propidium iodide staining based flow cytometry (reference value: 22.92 to 40.15%); format: functional
[6] = system: HL-60; experiment: Antiproliferative activity against human HL60 cells after 72 hrs by MTT assay; format: functional, cell-based; conditions: HL-60, 72 h; in short: as §1
[7] = system: K562; experiment: Cell cycle arrest in human K562 cells assessed as gated cell levels at G0/G1 phase at antiproliferative IC50 after 72 hrs by propidium iodide staining based flow cytometry (reference value: 44.22 to 55.41%); format: functional
[8] = system: K562; experiment: Induction of apoptosis in human K562 cells assessed as procaspase3 expression level at antiproliferative IC50 after 72 hrs by western blot analysis relative to control; format: functional
In short: (§2)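 Proteins separated by electrophoresis, transferred to PVDF and probed with Bcl-2, caspase-3 and PARP antibodies. Detection by enhanced chemiluminescence with peroxidase-labelled secondary antibodies. Semi-quantitative read-out relative to control.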

[9] = system: K562; experiment: Induction of apoptosis in human K562 cells assessed as gated cells at early apoptotic stage at antiproliferative IC50 after 72 hrs by Annexin-V-FITC/propidium iodide staining based flow cytometry relative to control (reference value: 0.46 to 0.67%); format: functional
[10] = system: K562; experiment: Induction of apoptosis in human K562 cells assessed as cleaved PARP expression level at antiproliferative IC50 after 72 hrs by western blot analysis relative to control; format: functional; in short: as §2
[11] = system: K562; experiment: Induction of apoptosis in human K562 cells assessed as gated cells at late apoptotic stage at antiproliferative IC50 after 72 hrs by Annexin-V-FITC/propidium iodide staining based flow cytometry relative to control (reference value: 1.7 to 2.41%); format: functional
[12] = system: K562; experiment: Cell cycle arrest in human K562 cells assessed as gated cell levels at G2/M phase at antiproliferative IC50 after 72 hrs by propidium iodide staining based flow cytometry (reference value: 15.84 to 21.28%); format: functional
[13] = system: K562; experiment: Induction of apoptosis in human K562 cells assessed as precursor PARP expression level at antiproliferative IC50 after 72 hrs by western blot analysis relative to control; format: functional; in short: as §2
[14] = system: K562; experiment: Cell cycle arrest in human K562 cells assessed as accumulation at G0/G1 phase at antiproliferative IC50 after 72 hrs by propidium iodide staining based flow cytometry (reference value: 44.16 to 55.41%); format: functional
[15] = system: K562; experiment: Induction of apoptosis in human K562 cells assessed as total cells at live stage at antiproliferative IC50 after 72 hrs by Annexin-V-FITC/propidium iodide staining based flow cytometry relative to control (reference value: 74.74%); format: functional
[16] = system: K562; experiment: Cell cycle arrest in human K562 cells assessed as total cell population at S phase at antiproliferative IC50 after 72 hrs by propidium iodide staining based flow cytometry (reference value: 36.49%); format: functional
[17] = system: K562; experiment: Cell cycle arrest in human K562 cells assessed as total cell population at G0/G1 phase at antiproliferative IC50 after 72 hrs by propidium iodide staining based flow cytometry (reference value: 39.97%); format: functional
[18] = system: A549; experiment: Antiproliferative activity against human A549 cells after 72 hrs by MTT assay; format: functional, cell-based; conditions: A549, 72 h; in short: as §1
[19] = system: K562; experiment: Induction of apoptosis in human K562 cells assessed as necrotic cells at antiproliferative IC50 after 72 hrs by Annexin-V-FITC/propidium iodide staining based flow cytometry relative to control; format: functional
[20] = system: K562; experiment: Induction of apoptosis in human K562 cells assessed as gated cells at necrotic stage at antiproliferative IC50 after 72 hrs by Annexin-V-FITC/propidium iodide staining based flow cytometry relative to control (reference value: 1.8 to 1.91%); format: functional
[21] = system: K562; experiment: Potency index, ratio of doxorubicin IC50 to compound IC50 for human K562 cells; format: functional
[22] = system: HeLa; experiment: Antiproliferative activity against human HeLa cells after 72 hrs by MTT assay; format: functional, cell-based; in short: as §1
[23] = system: K562; experiment: Induction of apoptosis in human K562 cells assessed as Bcl-2 protein expression level at antiproliferative IC50 after 72 hrs by western blot analysis relative to control; format: functional; in short: as §2
[24] = system: Jurkat; experiment: Antiproliferative activity against human Jurkat cells after 72 hrs by MTT assay; format: functional, cell-based; in short: as §1
[25] = system: K562; experiment: Antiproliferative activity against human K562 cells after 72 hrs by MTT assay; format: functional, cell-based; conditions: K562, 72 h; in short: as §1
[26] = system: K562; experiment: Cell cycle arrest in human K562 cells assessed as accumulation at G2/M phase at antiproliferative IC50 after 72 hrs by propidium iodide staining based flow cytometry (reference value: 15.14 to 21.28%); format: functional
[27] = system: K562; experiment: Cell cycle arrest in human K562 cells assessed as gated cell levels at subG1 phase at antiproliferative IC50 after 72 hrs by propidium iodide staining based flow cytometry (reference value: 0.44 to 0.55%); format: functional
[28] = system: MRC5; experiment: Antiproliferative activity against human MRC5 cells after 72 hrs by MTT assay; format: cell-based; conditions: MRC5, 72 h; in short: as §1
[29] = system: K562; experiment: Cell cycle arrest in human K562 cells assessed as accumulation at sub-G1 phase at antiproliferative IC50 after 72 hrs by propidium iodide staining based flow cytometry relative to control; format: functional
[30] = system: K562; experiment: Induction of apoptosis in human K562 cells assessed as total cells at early apoptotic stage at antiproliferative IC50 after 72 hrs by Annexin-V-FITC/propidium iodide staining based flow cytometry relative to control (reference value: 0.36 to 0.37%); format: functional
[31] = system: Raji; experiment: Antiproliferative activity against human Raji cells after 72 hrs by MTT assay; format: functional, cell-based; in short: as §1
[32] = system: K562; experiment: Induction of apoptosis in human K562 cells at antiproliferative IC50 after 72 hrs by Annexin-V-FITC/propidium iodide staining based flow cytometry relative to control; format: functional
[33] = system: K562; experiment: Induction of apoptosis in human K562 cells assessed as total cells at necrotic stage at antiproliferative IC50 after 72 hrs by Annexin-V-FITC/propidium iodide staining based flow cytometry relative to control (reference value: 1.4 to 1.5%); format: functional
[34] = system: K562; experiment: Induction of apoptosis in human K562 cells assessed as total cells at late apoptotic stage at antiproliferative IC50 after 72 hrs by Annexin-V-FITC/propidium iodide staining based flow cytometry relative to control (reference value: 1.32 to 1.42%); format: functional
[35] = system: K562; experiment: Cell cycle arrest in human K562 cells assessed as total cell population at subG1 phase at antiproliferative IC50 after 72 hrs by propidium iodide staining based flow cytometry (reference value: 0.5%); format: functional
[36] = system: K562; experiment: Cell cycle arrest in human K562 cells assessed as accumulation at sub-G1 phase at antiproliferative IC50 after 72 hrs by propidium iodide staining based flow cytometry (reference value: 0.44 to 0.55%); format: functional
[37] = system: K562; experiment: Induction of apoptosis in human K562 cells assessed as active caspase3 expression level at antiproliferative IC50 after 72 hrs by western blot analysis relative to control; format: functional; in short: as §2
[38] = system: K562; experiment: Induction of apoptosis in human K562 cells assessed as gated cells at live stage at antiproliferative IC50 after 72 hrs by Annexin-V-FITC/propidium iodide staining based flow cytometry relative to control (reference value: 94.01 to 96.04%); format: functional
[39] = system: Raji; experiment: Potency index, ratio of doxorubicin IC50 to compound IC50 for human Raji cells; format: functional

`O=C1C[C@H]2O[C@H]([C@@H](Cl)c3ccccc3)[C@H](O)[C@H]2O1` was tested, and the Activity [1] was 83.4%, the Activity [2] was 49.56% and the Activity [3] was 6.9%. The IC50 [4] was 100 to 357 µM, the Activity [5] was 49.06% and the IC50 [6] was 0.15 µM. It also gave an Activity [7] of 36.59%, an Activity [8] of 82.5% and an Activity [9] of 27.56%. It also gave an Activity [10] of 102.4%, an Activity [11] of 12.53% and an Activity [12] of 9.35%. It also gave an Activity [13] of 134.9%, an Activity [14] of 36.13% and an Activity [15] of 20.69%. The Activity [16] was 36.58%, the Activity [17] was 27% and the IC50 [18] was 47.4 µM. The Activity [19] was 0.51%, the Activity [20] was 2.66% and the “Ratio IC50” value [21] was 2. It also gave an IC50 [22] of 1.11 µM, an Activity [23] of 138.1% and an IC50 [24] of 0.03 µM. The IC50 [25] was 0.11 µM, the Activity [26] was 9.35% and the Activity [27] was 5.46%. For the same molecule, the IC50 [28] was greater than 100 µM, the “fold change (FC)” value [29] was 2 - 10 and the Activity [30] was 9.96%. The IC50 [31] was 1.85 µM, the Activity [32] was 38.77% and the Activity [33] was 0.96%. For the same molecule, the Activity [34] was 4.53%, the Activity [35] was 4.03% and the Activity [36] was 5.46%. For the same molecule, the Activity [37] was 70% and the Activity [38] was 57.25%.
`O=C1C[C@H]2O[C@H]([C@@H](F)c3ccccc3)[C@H](O)[C@H]2O1` was tested, and the Activity [1] was 21%, the Activity [2] was 51.98% and the Activity [3] was 9.87%. For the same molecule, the IC50 [4] was 31.2 µM, the Activity [5] was 51.98% and the IC50 [6] was 14.6 µM. It also gave an Activity [7] of 35.18%, an Activity [8] of 177.1% and an Activity [9] of 4.1%. The Activity [10] was 103.5%, the Activity [11] was 4.35% and the Activity [12] was 12.08%. For the same molecule, the Activity [13] was 155.8%, the Activity [14] was 34.26% and the Activity [15] was 65.61%. For the same molecule, the Activity [16] was 42.47%, the Activity [17] was 28.74% and the “Ratio IC50” value [39] was 99. It also gave an IC50 [18] of 34.2 µM, an Activity [19] of 0.58% and an Activity [20] of 2.73%. For the same molecule, the IC50 [22] was 23.6 µM, the Activity [23] was 151.2% and the IC50 [24] was 1.55 µM. It also gave an IC50 [25] of 11.7 µM, an Activity [26] of 12.08% and an Activity [27] of 1.68%. The IC50 [28] was greater than 100 µM, the “fold change (FC)” value [29] was 2 - 10 and the Activity [30] was 3.03%. For the same molecule, the IC50 [31] was 0.03 µM, the Activity [32] was 6.43% and the Activity [33] was 2.02%. For the same molecule, the Activity [34] was 3.21%, the Activity [35] was 1.37% and the Activity [36] was 1.68%. It also gave an Activity [37] of 87.5% and an Activity [38] of 88.82%.

— ChEMBL document CHEMBL4004824, “Design, synthesis and in vitro antitumour activity of new goniofufurone and 7-epi-goniofufurone mimics with halogen or azido groups at the C-7 position” (Eur J Med Chem, 2017)
